{"source": "ChEMBL document CHEMBL1125259", "about": "“Lipophilic glycosyl phosphotriester derivatives of AZT: synthesis, NMR transmembrane transport study, and antiviral activity” (1991)", "assay_type_in_all_cases": "functional", "key": {"[1]": {"target": "Human immunodeficiency virus type 1 reverse transcriptase (Human immunodeficiency virus 1) (UniProt Q72547)", "experiment": "Compound ability to inhibit the production of HIV reverse transcriptase (RT) in culture supernatant of CEM-CL13 on at 7 days at a concentration 0.2 uM", "in_short": "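CEM-C113 cells in RPMI 1640 with 5% heat-inactivated FCS and polybrene (2 µg/mL) were plated at 1×10^5 cells/mL with compound in PBS, in triplicate, and infected with HIV-1 LAV-Bru. From day 7, every 3–4 days, fresh medium with or without drug was added and 50 µL supernatant was taken for RT microassay. The RT microassay used poly(rA)-oligo(dT) and (methyl-³H)dTTP for 1 h at 37 °C, with TCA precipitation, read as cpm/50 µL.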"}, "[2]": {"target": "Human immunodeficiency virus type 1 reverse transcriptase (Human immunodeficiency virus 1) (UniProt Q72547)", "experiment": "Percent inhibition measured as the production of HIV reverse transcriptase (RT) in culture supernatant of monocytic U937 on at 11 days at a concentration 1 uM", "in_short": "(§1)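 U937 cells in RPMI 1640 with 5% heat-inactivated FCS, penicillin, streptomycin and polybrene (2 μg/mL), 37 °C, 5% CO2. Infected with HIV-1 LAV-Bru; compounds diluted in PBS. 50 μL supernatant aliquots were assayed for RT: 1 h, 37 °C, pH 7.8, Mg2+, poly(rA)-oligo(dT), [3H]dTTP, TCA-pyrophosphate stop, filter counting. % inhibition = 100 − 100 × (treated cpm / virus-control cpm).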"}, "[3]": {"target": "Human immunodeficiency virus type 1 reverse transcriptase (Human immunodeficiency virus 1) (UniProt Q72547)", "experiment": "Compounds were evaluated for anti-RT activity by MTT dose and %protection was reported at 13 days of culture"}, "[4]": {"target": "Human immunodeficiency virus type 1 reverse transcriptase (Human immunodeficiency virus 1) (UniProt Q72547)", "experiment": "Compounds were evaluated for anti-RT activity at 9 days of culture", "in_short": "(§2)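 HIV-1 (12 500 CCID50) was preincubated with compound at 25 µM final for 60 min at 37 °C, pelleted by ultracentrifugation and resuspended. RT was measured at once with poly(rA)-oligo(dT) and ³H-dTTP (1 h, 37 °C, cpm). Treated virus was then put on CEM-C113 cells for 60 min and replaced with compound-free medium. Supernatant RT was read at days 7 and 9.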"}, "[5]": {"target": "Human immunodeficiency virus type 1 reverse transcriptase (Human immunodeficiency virus 1) (UniProt Q72547)", "experiment": "Compound ability to inhibit the production of HIV reverse transcriptase (RT) in preinfected PBL (peripheral blood lymphocytes) at 7 days at a concentration 5 uM", "in_short": "(§3)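 PBL were infected with HIV-1 for 1 h at 37 °C, washed twice, and resuspended in complete medium with 10% interleukin-2 and anti-human α-interferon (1000 units/mL). Cells were plated at 1×10^6 cells/well with or without compound. At each time point, 50 µL supernatant was taken for RT assay ([³H]dTTP incorporation, cpm).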"}, "[6]": {"target": "Human immunodeficiency virus type 1 reverse transcriptase (Human immunodeficiency virus 1) (UniProt Q72547)", "experiment": "Compound ability to inhibit the production of HIV reverse transcriptase (RT) in preinfected PBL (peripheral blood lymphocytes) at 14 days at a concentration 5 uM", "in_short": "as §3"}, "[7]": {"target": "Human immunodeficiency virus type 1 reverse transcriptase (Human immunodeficiency virus 1) (UniProt Q72547)", "experiment": "Compound ability to inhibit the production of HIV reverse transcriptase (RT) in culture supernatant of monocytic U937 on at 7 days at a concentration 1 uM", "in_short": "(§4)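 HIV-1-infected monocytic U937 cultures were kept up to 14 days with compound. Supernatant RT activity was measured as for CEM-C113, as [³H] cpm/50 µL. % inhibition = 100 − 100 × (cpm of treated samples / cpm of control virus).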"}, "[8]": {"target": "Human immunodeficiency virus type 1 reverse transcriptase (Human immunodeficiency virus 1) (UniProt Q72547)", "experiment": "Compound ability to inhibit the production of HIV reverse transcriptase (RT) in culture supernatant of monocytic U937 on at 11 days at a concentration 1 uM", "in_short": "as §4"}, "[9]": {"target": "Human immunodeficiency virus type 1 reverse transcriptase (Human immunodeficiency virus 1) (UniProt Q72547)", "experiment": "Percent inhibition evaluated for anti-RT activity at 0 days of culture", "parameters": "concentration or dose not given beside the values", "conditions": "concentration not given here", "in_short": "as §2"}, "CCRF-CEM [10]": {"system": "CCRF-CEM", "experiment": "Concentration that reduced by 50% the HIV induced CPE (cytopathic effect) on day 22.", "conditions": "Homo sapiens, 528 h, read-out: ED50 (the source's name)", "in_short": "(§5)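 CEM-C113 cells (1×10^5 cells/mL) were infected with HIV-1 LAV-Bru or mock-infected, with compound dilutions in triplicate, for at least 7 days. Medium with or without drug was renewed every 3–4 days for longer runs. MTT absorbance was read at 540 nm. CD50 = 50% reduction of mock-infected absorbance; ED50 = dose giving 50% protection from CPE. Values are averages of at least two experiments.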"}, "[11]": {"target": "Human immunodeficiency virus type 1 reverse transcriptase (Human immunodeficiency virus 1) (UniProt Q72547)", "experiment": "Percent inhibition measured as the production of HIV reverse transcriptase (RT) in culture supernatant of monocytic U937 on at 7 days at a concentration 1 uM", "in_short": "as §1"}, "[12]": {"target": "Human immunodeficiency virus type 1 reverse transcriptase (Human immunodeficiency virus 1) (UniProt Q72547)", "experiment": "Compound ability to inhibit the production of HIV reverse transcriptase (RT) in preinfected PBL (peripheral blood lymphocytes) at 7 days at a concentration 1 uM", "in_short": "as §3"}, "[13]": {"target": "Human immunodeficiency virus type 1 reverse transcriptase (Human immunodeficiency virus 1) (UniProt Q72547)", "experiment": "Compounds were evaluated for anti-RT activity at 7 days of culture", "in_short": "as §2"}, "CCRF-CEM [14]": {"system": "CCRF-CEM", "experiment": "Concentration that reduced by 50% the HIV induced CPE (cytopathic effect) on day 11.", "conditions": "Homo sapiens, 264 h, read-out: ED50 (the source's name)", "in_short": "as §5"}, "CCRF-CEM [15]": {"system": "CCRF-CEM", "experiment": "Concentration required to reduce the viability of uninfected cells (CEM-CL13) by 50% on day 11.", "conditions": "Homo sapiens, 264 h, read-out: CD50 (the source's name)", "in_short": "as §5"}, "[16]": {"target": "Human immunodeficiency virus type 1 reverse transcriptase (Human immunodeficiency virus 1) (UniProt Q72547)", "experiment": "Compound ability to inhibit the production of HIV reverse transcriptase (RT) in preinfected PBL (peripheral blood lymphocytes) at 10 days at a concentration 5 uM", "in_short": "as §3"}, "CCRF-CEM [17]": {"system": "CCRF-CEM", "experiment": "Concentration that reduced by 50% the HIV induced CPE (cytopathic effect) on day 7.", "conditions": "Homo sapiens, 168 h, read-out: ED50 (the source's name)", "in_short": "as §5"}, "CCRF-CEM [18]": {"system": "CCRF-CEM", "experiment": "Concentration required to reduce the viability of uninfected cells (CEM-CL13) by 50% on day 7.", "conditions": "Homo sapiens, 168 h, read-out: CD50 (the source's name)", "in_short": "as §5"}, "[19]": {"target": "Human immunodeficiency virus type 1 reverse transcriptase (Human immunodeficiency virus 1) (UniProt Q72547)", "experiment": "Compounds were evaluated for anti-RT activity by MTT dose and % cell / viability was reported at 7 days of culture", "in_short": "(§6)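 HIV-1 was preincubated with compound at 25 µM for 60 min at 37 °C, pelleted, and added to CEM-C113 cells (1×10^5 cells/mL) for 60 min at 37 °C. Medium was then replaced without compound. At days 7 and 9, viability was read by MTT assay on 100 µL of cell suspension.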"}, "[20]": {"target": "Human immunodeficiency virus type 1 reverse transcriptase (Human immunodeficiency virus 1) (UniProt Q72547)", "experiment": "Compound ability to inhibit the production of HIV reverse transcriptase (RT) in preinfected PBL (peripheral blood lymphocytes) at 10 days at a concentration 1 uM", "in_short": "as §3"}, "[21]": {"target": "Human immunodeficiency virus type 1 reverse transcriptase (Human immunodeficiency virus 1) (UniProt Q72547)", "experiment": "Compounds were evaluated for anti-RT activity by MTT dose and %protection was reported at 9 days of culture", "in_short": "as §6"}, "[22]": {"target": "Human immunodeficiency virus type 1 reverse transcriptase (Human immunodeficiency virus 1) (UniProt Q72547)", "experiment": "Compounds were evaluated for anti-RT activity at 0 days of culture", "in_short": "as §2"}, "[23]": {"target": "Human immunodeficiency virus type 1 reverse transcriptase (Human immunodeficiency virus 1) (UniProt Q72547)", "experiment": "Percent inhibition evaluated for anti-RT activity at 9 days of culture", "parameters": "concentration or dose not given beside the values", "conditions": "concentration not given here", "in_short": "as §2"}, "CCRF-CEM [24]": {"system": "CCRF-CEM", "experiment": "Concentration that reduced by 50% the HIV induced CPE (cytopathic effect) on day 19.", "conditions": "Homo sapiens, 456 h, read-out: ED50 (the source's name)", "in_short": "as §5"}, "[25]": {"target": "Human immunodeficiency virus type 1 reverse transcriptase (Human immunodeficiency virus 1) (UniProt Q72547)", "experiment": "Compound ability to inhibit the production of HIV reverse transcriptase (RT) in preinfected PBL (peripheral blood lymphocytes) at 14 days at a concentration 1 uM", "in_short": "as §3"}, "CCRF-CEM [26]": {"system": "CCRF-CEM", "experiment": "Concentration required to reduce the viability of uninfected cells (CEM-CL13) by 50% on day 19.", "conditions": "Homo sapiens, 456 h, read-out: CD50 (the source's name)", "in_short": "as §5"}, "[27]": {"target": "Human immunodeficiency virus type 1 reverse transcriptase (Human immunodeficiency virus 1) (UniProt Q72547)", "experiment": "Compounds were evaluated for anti-RT activity by MTT dose and % cell / viability was reported at 13 days of culture"}, "[28]": {"target": "Human immunodeficiency virus type 1 reverse transcriptase (Human immunodeficiency virus 1) (UniProt Q72547)", "experiment": "Percent inhibition evaluated for anti-RT activity at 7 days of culture", "parameters": "concentration or dose not given beside the values", "conditions": "concentration not given here", "in_short": "as §2"}}, "data": [{"smiles": "Cc1cn([C@H]2C[C@H](N=[N+]=[N-])[C@@H](COP(=O)(O)OC[C@H]3OC(O)[C@@H](O)[C@@H](O)[C@@H]3O)O2)c(=O)[nH]c1=O", "note": "(stereo partly drawn)", "values": [{"measurement": "Activity (c.p.m. 50ul-1)", "setting": "[1]", "value": 3400}, {"measurement": "inhibition", "setting": "[2]", "value": 5, "unit": "%"}, {"measurement": "Protection", "setting": "[3]", "value": 3, "unit": "%"}, {"measurement": "Activity (c.p.m. 50ul-1)", "setting": "[4]", "value": 34000}, {"measurement": "Activity (c.p.m. 50ul-1)", "setting": "[5]", "value": 967}, {"measurement": "Activity (c.p.m. 50ul-1)", "setting": "[6]", "value": 4130}, {"measurement": "Activity (c.p.m. 50ul-1)", "setting": "[7]", "value": 425000}, {"measurement": "Activity (c.p.m. 50ul-1)", "setting": "[8]", "value": 137000}, {"measurement": "inhibition", "setting": "[9]", "value": 0, "unit": "%"}, {"measurement": "EC50", "setting": "CCRF-CEM [10]", "value": 600, "unit": "nM"}, {"measurement": "inhibition", "setting": "[11]", "value": 0, "unit": "%"}, {"measurement": "Activity (c.p.m. 50ul-1)", "setting": "[12]", "value": 943}, {"measurement": "Activity (c.p.m. 50ul-1)", "setting": "[13]", "value": 24000}, {"measurement": "EC50", "setting": "CCRF-CEM [14]", "value": 200, "unit": "nM"}, {"measurement": "CC50", "setting": "CCRF-CEM [15]", "value": 28000, "unit": "nM"}, {"measurement": "Activity (c.p.m. 50ul-1)", "setting": "[16]", "value": 936}, {"measurement": "EC50", "setting": "CCRF-CEM [17]", "value": 130, "unit": "nM"}, {"measurement": "CC50", "setting": "CCRF-CEM [18]", "value": 27000, "unit": "nM"}, {"measurement": "Cell viability", "setting": "[19]", "value": 54, "unit": "%"}, {"measurement": "Activity (c.p.m. 50ul-1)", "setting": "[20]", "value": 3130}, {"measurement": "Protection", "setting": "[21]", "value": 22, "unit": "%"}, {"measurement": "Activity (c.p.m. 50ul-1)", "setting": "[22]", "value": 25000}, {"measurement": "inhibition", "setting": "[23]", "value": 0, "unit": "%"}, {"measurement": "EC50", "setting": "CCRF-CEM [24]", "value": 200, "unit": "nM"}, {"measurement": "Activity (c.p.m. 50ul-1)", "setting": "[25]", "value": 46100}, {"measurement": "CC50", "setting": "CCRF-CEM [26]", "value": 24000, "unit": "nM"}, {"measurement": "Cell viability", "setting": "[27]", "value": 18, "unit": "%"}, {"measurement": "inhibition", "setting": "[28]", "value": 62, "unit": "%"}]}]}
